The results in this text go back to BindingDB's records for doi:10.1021/jm300138g (Neuraxon, 2012).

The target of this test is Sodium-dependent noradrenaline transporter (Homo sapiens, UniProt P23975). In words: Displacement of [3H]nisoxetine from human NET expressed in CHO cells after 120 mins by scintillation counting. The gist of the method:
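Membranes from hNET-transfected CHO cells (20 μg protein) incubated 120 min at 4 °C with 1 nM [3H]nisoxetine in 50 mM Tris-HCl pH 7.4, 120 mM NaCl, 5 mM KCl. Nonspecific binding defined with 1 μM desipramine. Filtered on PEI-soaked GF/B and counted.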
A general note: In a radioligand displacement assay an active substance lowers the binding of a labelled ligand.

pIC50: −log10 of the molar value.

Sequence of Sodium-dependent noradrenaline transporter (P23975 whole entry): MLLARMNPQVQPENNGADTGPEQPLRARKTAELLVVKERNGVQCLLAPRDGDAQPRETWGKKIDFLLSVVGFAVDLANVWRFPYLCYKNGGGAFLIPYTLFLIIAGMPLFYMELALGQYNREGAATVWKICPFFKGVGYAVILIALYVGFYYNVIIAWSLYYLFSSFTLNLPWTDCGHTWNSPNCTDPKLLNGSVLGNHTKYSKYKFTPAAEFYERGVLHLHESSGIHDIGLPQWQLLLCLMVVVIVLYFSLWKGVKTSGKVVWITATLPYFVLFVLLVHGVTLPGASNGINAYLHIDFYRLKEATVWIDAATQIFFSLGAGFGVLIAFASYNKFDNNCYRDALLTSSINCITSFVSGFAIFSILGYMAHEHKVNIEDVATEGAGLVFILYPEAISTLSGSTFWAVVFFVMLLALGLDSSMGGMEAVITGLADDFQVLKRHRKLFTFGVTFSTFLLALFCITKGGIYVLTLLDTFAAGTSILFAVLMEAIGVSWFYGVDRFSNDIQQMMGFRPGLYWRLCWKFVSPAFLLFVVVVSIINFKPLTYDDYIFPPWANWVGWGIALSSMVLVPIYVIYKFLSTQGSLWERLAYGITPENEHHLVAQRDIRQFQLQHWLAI

The compound `CN(C)C1CC=C(c2c[nH]c3ccc(N=C(N)c4cccs4)cc23)CC1` (stereo unspecified) gave a pIC50 of 6.26.

By pIC50 is commonly meant the negative decadic logarithm of the IC50, by convention in mol/L. High values mean a low IC50, low ones a high IC50.
